Test results from paper PMC8559613 (Journal of biomolecular screening, 2016).

Columns and labels:
[1] = tested on: KLE cells; assay: Cell cycle analysis; assay type: cell-based, human; details: 72 h; for % of cells in >4N / % of cells in G0/G1 / % of cells in G2/M / % of cells in S / % of cells in Sub-G1: mean ± SD; for cell cycle effects in CYP1B1-inhibited KLE cells / cell cycle effect in KLE cells compared to untreated cells: 10 and 100 μM
Method in brief: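 KLE cells, day 7 post-seeding, exposed to 10 or 100 μM prodrug with or without 10 μM α-NF for 72 h; untreated cells received no prodrug. Cells harvested, fixed in 70% (v/v) ethanol at −20°C overnight, then stained with PI/RNase buffer for 30 min at room temperature. DNA content read by flow cytometry. Run in triplicate or quadruplicate.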

[2] = Resazurin cytotoxicity assay in CYP1B1-transfected HEK293T cells; assay type: cell-based; details: human, HEK293T cells transfected with CYP1B1
[3] = after the 14th daily oral administration of 6 mg/kg, vervet monkeys; cited from earlier work
[4] = tested on: KLE cells; assay: Annexin V-FITC/PI apoptosis assay in KLE cells; assay type: cell-based, human; details: for pro-apoptotic effect (early apoptotic cell population relative to untreated cells): 50 μM, without α-NF, 24, 48 and 72 h; for concentration dependence of pro-apoptotic effect: 10, 50 and 100 μM, without α-NF, 72 h
Method in brief: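 KLE cells grown in DMEM/F-12 (1:1) with 10% FBS were seeded in 6-well plates and used on day 7 post-seeding. Prodrug was given without α-NF at 50 μM for 24, 48 or 72 h, or at 10, 50 or 100 μM for 72 h. Controls received no prodrug. Cells were double-stained with Annexin V-FITC/PI and run on flow cytometry. % early apoptotic cells was compared with untreated controls by one-way ANOVA with Dunnett post test. Triplicate or quadruplicate.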

[5] = Resazurin cytotoxicity assay in HepaRG cells; assay type: cell-based; details: human
Method in brief: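 HepaRG cells grown 2 weeks in Growth medium, then 2 weeks in Differentiation medium, then seeded at 5,000 cells/well. Prodrug given at 0–100 μM with medium changed daily for 69 h. Resazurin (0.01% w/v) added for a further 3 h (72 h total). Fluorescence read at ex 565/em 595 nm. IC50 from variable-slope dose-response fit. Controls: 0.1% DMSO vehicle and 2% Triton X-100.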

[6] = Resazurin cytotoxicity assay in wild-type HEK293T cells; assay type: cell-based; details: human
Method in brief: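 Untransfected HEK293T cells in DMEM with 10% FBS, seeded at 5,000 cells/well and held 24 h. Prodrug given at 0–100 μM with medium changed daily for 69 h. Resazurin (0.01% w/v) added for a further 3 h (72 h total). Fluorescence read at ex 565/em 595 nm. IC50 from variable-slope dose-response fit. Controls: 0.1% DMSO vehicle and 2% Triton X-100.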

[7] = tested on: KLE cells; assay type: cell-based
[8] = tested on: CYP1B1; assay: EROD activity assay in KLE cells; assay type: cell-based; details: human, probe 7-ER (0.8 μM)
[9] = 100 μM prodrug, with 10 μM α-NF

SMILES | % of cells in >4N ([1]; 10 μM prodrug, with 10 μM α-NF) [%] | % of cells in G0/G1 ([1]; 10 μM prodrug, with 10 μM α-NF) [%] | % of cells in G2/M ([1]; 10 μM prodrug, with 10 μM α-NF) [%] | % of cells in S ([1]; 10 μM prodrug, with 10 μM α-NF) [%] | % of cells in Sub-G1 ([1]; 10 μM prodrug, with 10 μM α-NF) [%] | % of cells in >4N ([1]; 10 μM prodrug, without α-NF) [%] | % of cells in G0/G1 ([1]; 10 μM prodrug, without α-NF) [%] | % of cells in G2/M ([1]; 10 μM prodrug, without α-NF) [%] | % of cells in S ([1]; 10 μM prodrug, without α-NF) [%] | % of cells in Sub-G1 ([1]; 10 μM prodrug, without α-NF) [%] | % of cells in >4N [1, 9] [%] | % of cells in G0/G1 [1, 9] [%] | % of cells in G2/M [1, 9] [%] | % of cells in S [1, 9] [%] | % of cells in Sub-G1 [1, 9] [%] | % of cells in >4N ([1]; 100 μM prodrug, without α-NF) [%] | % of cells in G0/G1 ([1]; 100 μM prodrug, without α-NF) [%] | % of cells in G2/M ([1]; 100 μM prodrug, without α-NF) [%] | % of cells in S ([1]; 100 μM prodrug, without α-NF) [%] | % of cells in Sub-G1 ([1]; 100 μM prodrug, without α-NF) [%] | other results
CONC(=N)c1ccc(-c2ccc(-c3ccc(C(=N)NOC)cn3)o2)cc1 [DB844, N-methoxy-6-{5-[4-(N-methoxyamidino)phenyl]-furan-2-yl}-nicotinamidine] | 4.9 ± 0.9 | 41.1 ± 1.5 | 40.7 ± 2.9 | 7.9 ± 1.5 | 4.1 ± 1.1 | 6.3 ± 1.9 | 38.7 ± 2.1 | 47.3 ± 0.5 | 8.0 ± 1.4 | 4.6 ± 0.8 | 3.4 ± 0.6 | 43.3 ± 0.4 | 41.8 ± 1.1 | 5.6 ± 0.7 | 4.3 ± 0.9 | 3.7 ± 0.9 | 43.9 ± 1.2 | 40.6 ± 1.3 | 6.6 ± 1.1 | 5.3 ± 1.5 | cell cycle effects in CYP1B1-inhibited KLE cells ([1]; with 10 μM α-NF): absent; cell cycle effect in KLE cells compared to untreated cells ([1]; without α-NF): concentration-dependent G0/G1 cell cycle arrest; IC50 at 72 h [2]: 38.8 ± 0.9 µM; average maximal plasma concentration [3]: 0.43 µM; pro-apoptotic effect (early apoptotic cell population relative to untreated cells) [4]: significant increase in the early apoptotic cell population; concentration dependence of pro-apoptotic effect [4]: concentration-dependent pro-apoptotic effects; IC50 at 72 h [5]: 76.3 ± 1.6 µM; IC50 at 72 h [6]: 37.9 ± 0.9 µM
CON=C(N)c1ccc(-c2ccc(-c3ccc(C(N)=NOC)cc3)o2)cc1 [DB289, 2,5-bis[4-amidinophenyl]furan-bis-O-methylamidoxime] | 5.3 ± 1.0 | 39.5 ± 0.6 | 39.3 ± 2.9 | 9.8 ± 1.4 | 5.4 ± 0.0 | 1.7 ± 0.6 | 40.0 ± 1.7 | 45.0 ± 5.2 | 5.3 ± 1.1 | 5.1 ± 1.4 | 3.6 ± 0.4 | 43.2 ± 3.4 | 42.4 ± 2.6 | 6.1 ± 1.1 | 4.7 ± 1.0 | 4.5 ± 1.3 | 43.2 ± 0.8 | 39.5 ± 0.2 | 8.3 ± 1.0 | 4.5 ± 0.7 | viability of KLE cells ([7]; 50 μM prodrug, KLE cells without α-NF, normalized to vehicle control): 21%; cell cycle effects in CYP1B1-inhibited KLE cells ([1]; with 10 μM α-NF): absent; cell cycle effect in KLE cells compared to untreated cells ([1]; without α-NF): concentration-dependent G0/G1 cell cycle arrest; pro-apoptotic effect (early apoptotic cell population relative to untreated cells) [4]: significant increase in the early apoptotic cell population; concentration dependence of pro-apoptotic effect [4]: concentration-dependent pro-apoptotic effects
O=c1cc(-c2ccccc2)oc2c1ccc1ccccc12 [α-NF, α-naphthoflavone] |  |  |  |  |  |  |  |  |  |  |  |  |  |  |  |  |  |  |  |  | cytotoxic effect on KLE cells ([7]; α-NF up to 15 μM): did not show any cytotoxic effect; inhibition at 24 h, 1 μM [8]: 81%
